Results: ChEMBL document CHEMBL1134294, “A prodrug form of a Plasmodium falciparum glutathione reductase inhibitor conjugated with a 4-anilinoquinoline” (J Med Chem, 2001)
pEC50, pIC50: −log10 of the molar value. Activity calls are given as the source filed them. The calls are words filed in the database; no cut-off is given here.

Legend:
[1] = biological target: T1, Glutathione reductase, mitochondrial (Homo sapiens) (UniProt P00390); assay: Competitive inhibition of human Glutathione Reductase
T1 sequence (whole entry): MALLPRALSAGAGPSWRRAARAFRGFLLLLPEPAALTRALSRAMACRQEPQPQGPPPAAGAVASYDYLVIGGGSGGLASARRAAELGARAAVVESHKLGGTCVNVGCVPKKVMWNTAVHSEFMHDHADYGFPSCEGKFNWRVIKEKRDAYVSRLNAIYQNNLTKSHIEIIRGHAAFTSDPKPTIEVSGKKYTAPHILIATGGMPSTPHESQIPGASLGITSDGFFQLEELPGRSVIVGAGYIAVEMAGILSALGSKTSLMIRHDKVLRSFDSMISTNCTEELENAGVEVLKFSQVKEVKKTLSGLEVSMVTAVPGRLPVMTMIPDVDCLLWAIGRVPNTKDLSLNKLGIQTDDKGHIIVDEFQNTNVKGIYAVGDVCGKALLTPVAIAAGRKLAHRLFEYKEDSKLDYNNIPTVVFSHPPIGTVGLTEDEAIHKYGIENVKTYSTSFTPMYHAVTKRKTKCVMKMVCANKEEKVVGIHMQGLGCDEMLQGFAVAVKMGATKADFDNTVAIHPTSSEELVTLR

[2] = biological target: Glutathione reductase (Plasmodium falciparum 3D7) (UniProt O15770); assay: Competitive inhibition of Plasmodium falciparum Glutathione Reductase; settings: Plasmodium falciparum FcB1
Plasmodium falciparum = assay: Effective dose against chloroquine-resistant Plasmodium falciparum FcB1R; type: functional
In short: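 Asynchronous cultures in human erythrocytes (0.5% parasitemia, 1% hematocrit) received serially diluted drug, DMSO ≤0.1%. After 24 h at 37 °C, 0.5 μCi [3H]hypoxanthine was added and incubation continued another 24 h. Growth inhibition was taken versus drug-free control, ED50 read from the concentration–response curve, and reported as mean of ≥3 independent experiments.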

Glutathione reductase = Glutathione reductase (Plasmodium falciparum 3D7, UniProt O15770); assay: In vitro inhibition of Plasmodium falciparum Glutathione Reductase; parameters: species or system FcB1
In short: (§1)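 Recombinant purified GR (about 5 mU/ml) with 100 μM NADPH in 47 mM potassium phosphate, 200 mM KCl, 1 mM EDTA, pH 6.9, at 25 °C. Enzyme, NADPH and inhibitor are premixed and the reaction is started with 100 μM GSSG. NADPH loss is read at 340 nm. IC50 is taken from increasing inhibitor concentrations in 1% final DMSO, run in duplicate.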

[3] = biological target: T2, Glutathione reductase, mitochondrial (Homo sapiens, UniProt P00390); assay: In vitro inhibition of human Glutathione Reductase; in short: as §1
T2 sequence (P00390 whole entry): T1 sequence (whole entry)

[4] = biological target: T1, Glutathione reductase, mitochondrial (Homo sapiens); assay: In vitro inhibition of human Glutathione Reductase; Not active; in short: as §1
[5] = Susceptibility of compound to hydrolysis at 37 degrees C at pH 7.4 phosphate buffer; type: ADME
In short: (§2)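 Prodrug (100 μM final, from 1 mM stock in 10% aqueous DMSO) is incubated at 37 °C in pH 7.4 phosphate buffer (150 mM NaCl, 4 mM NaH₂PO₄, 25 mM NaHCO₃) or pH 5.0 acetate (150 mM NaCl, 10 mM NaOAc). Half-life of ester disappearance is found by HPLC as the mean of two determinations.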

[6] = Susceptibility of compound to hydrolysis at 37 degrees C at pH 5.0 acetate medium; type: ADME; in short: as §2
[7] = biological target: Glutathione reductase (Plasmodium falciparum 3D7) (UniProt O15770); assay: In vitro inhibition of Plasmodium falciparum Glutathione Reductase; Not active; settings: Plasmodium falciparum FcB1; in short: as §1
[8] = Susceptibility of compound to hydrolysis at 37 degrees C for RPMI-10% human serum; type: ADME; settings: RPMI with 10% human serum
In short: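 Prodrug (100 μM final, from 1 mM stock in 10% aqueous DMSO) is held in RPMI with 10% human serum at 37 °C and sampled from 0 to 77.5 h. Samples are mixed with EtOH plus internal reference, centrifuged, and the supernatant is analysed by HPLC. Half-life of ester disappearance is the mean of two determinations.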

[9] = read-out: ED50 (the source's name)

Chain of Glutathione reductase (O15770 whole entry): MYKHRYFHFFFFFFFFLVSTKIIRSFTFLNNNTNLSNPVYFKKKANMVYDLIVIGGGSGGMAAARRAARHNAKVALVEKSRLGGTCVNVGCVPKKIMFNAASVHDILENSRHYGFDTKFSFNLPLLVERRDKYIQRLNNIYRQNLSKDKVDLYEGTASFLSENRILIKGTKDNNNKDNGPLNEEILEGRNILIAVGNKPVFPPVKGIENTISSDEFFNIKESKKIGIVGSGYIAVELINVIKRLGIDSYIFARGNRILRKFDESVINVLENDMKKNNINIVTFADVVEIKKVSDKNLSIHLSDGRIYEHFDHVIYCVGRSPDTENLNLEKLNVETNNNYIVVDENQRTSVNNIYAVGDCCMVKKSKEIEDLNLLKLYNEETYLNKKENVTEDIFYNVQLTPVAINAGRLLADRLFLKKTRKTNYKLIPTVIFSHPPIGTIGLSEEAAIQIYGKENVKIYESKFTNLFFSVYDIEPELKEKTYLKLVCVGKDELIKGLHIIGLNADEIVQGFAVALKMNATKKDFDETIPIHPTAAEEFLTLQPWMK
Chain of Glutathione reductase (Plasmodium falciparum 3D7) (O15770 whole entry): as above

SMILES	Ki.c [1]	Ki.c [2] [nM]	pEC50 (Plasmodium falciparum; [9])	pIC50 (Glutathione reductase)	pIC50 [3]	pEC50 (Plasmodium falciparum; read-out: ED50)	NA [4]	half-life [5] [h]	half-life [6] [h]	NA [7]	half-life [8] [h]
CC1=C(CCCCCC(=O)O)C(=O)c2ccccc2C1=O	1900 nM	500	5.46	6.30	5.59						
CC1=C(CCCCCC(=O)OCc2cc(NC(=O)CN3CCCCC3)cc(Nc3ccnc4cc(Cl)ccc34)c2)C(=O)c2c(O)cccc2C1=O						7.25					
COC(=O)CCCCCC1=C(C)C(=O)c2ccccc2C1=O			4.97				inactive	1	0.5	inactive	> 3
CC1=C(CCCCC(=O)O)C(=O)c2ccccc2C1=O	1.8	3100	5.55	5.40	5.57						
CCN(CCCC(C)Nc1ccnc2cc(Cl)ccc12)CCOC(=O)CCCCCC1=C(C)C(=O)c2ccccc2C1=O (stereo unspecified)			6.97					> 80	> 80		> 80
CCCC(=O)OCOC(=O)CCCCCC1=C(C)C(=O)c2ccccc2C1=O			4.65				inactive	1	0.5	inactive	
CC1=C(CCCCCC(=O)OCOC(=O)C(C)(C)C)C(=O)c2ccccc2C1=O			4.62				inactive	2	1	inactive	
CC1=C(CCCCCC(=O)O)C(=O)c2c(O)cccc2C1=O	750 nM	2300	5.09	5.89	6.12						
